Assay results from different studies.
Cell line: HepG2
Effect on: cell growth or viability

O=C(Cc1csc(NC(=O)c2cc3ccccc3[nH]2)n1)NO — IC50 (MTT; 24 h): 67.9 µM
CCOc1nc(-c2cccc(O)c2)cc(-c2cc3ccccc3nc2N2CCOCC2)c1C#N — IC50 (MTT; 72 h): 0.132 µM
CN(C)c1cc(NC(=O)CCc2cccnc2)c(O)c2c1C[C@H]1C[C@H]3[C@H](N(C)C)C(O)=C(C(N)=O)C(=O)[C@@]3(O)C(O)=C1C2=O — IC50 (ATP luminescence; 72 h): > 200 µg/mL
Cc1ccc(-c2cc(-c3c(Cl)cccc3Cl)c3c(=O)n(C)c(=O)n(C)c3n2)cc1 — IC50 (MTT; 48 h): 7.49 µM
COc1nc(NCc2cn(-c3ccc(C(=O)Nc4ccccc4)cc3)nn2)nc(OC)n1 — IC50 (MTT; 72 h): 1.48 µM
CN(C)c1ccc(O)c2c1C[C@H]1C[C@H]3[C@H](N(C)C)C(O)=C(C(N)=O)C(=O)[C@@]3(O)C(O)=C1C2=O — IC50 (ATP luminescence; 72 h): > 200 µg/mL
Cc1ccc(-c2cc(-c3ccc(N(C)C)cc3)c3c(=O)[nH]c(=O)[nH]c3n2)cc1 — IC50 (MTT; 48 h): 12.1 µM
Cc1nc(Nc2ncc(C(=O)Nc3c(C)cccc3Cl)s2)cc(N2CCN(CCO)CC2)n1 — IC50 (MTT; 24 h): 60.8 µM
Clc1ccc(-c2nnc(Nc3ccc(C4=NNC(c5ccc(Cl)cc5)C4)cc3)c3ccccc23)cc1 (stereo not shown) — IC50 (MTT; 72 h): 0.8 µM
COc1ccc(-c2cc(-c3ccc(OC)cc3)c3c(=O)[nH]c(=O)[nH]c3n2)cc1 — IC50 (MTT; 48 h): 9.62 µM
CN(C)c1cc(NC(=O)c2ccccc2)c(O)c2c1C[C@H]1C[C@H]3[C@H](N(C)C)C(O)=C(C(N)=O)C(=O)[C@@]3(O)C(O)=C1C2=O — IC50 (ATP luminescence; 72 h): 21.3 µg/mL
COc1ccc(-c2cc(-c3cccc(Br)c3)c3c(=O)n(C)c(=O)n(C)c3n2)cc1 — IC50 (MTT; 48 h): 12.4 µM
CN(C)c1cc(NC(=O)Cc2ccccn2)c(O)c2c1C[C@H]1C[C@H]3[C@H](N(C)C)C(O)=C(C(N)=O)C(=O)[C@@]3(O)C(O)=C1C2=O — IC50 (ATP luminescence; 72 h): > 200 µg/mL
Cc1ccc(-c2cc(-c3ccc(Cl)c(F)c3)c3c(=O)n(C)c(=O)n(C)c3n2)cc1 — IC50 (MTT; 48 h): 38.8 µM
COc1ccc2nc(N3CCOCC3)c(-c3cc(-c4cccc(O)c4)nc4[nH]nc(N)c34)cc2c1 — IC50 (MTT; 72 h): 0.087 µM
CN(C)c1cc(NC(=O)Cc2ccncn2)c(O)c2c1C[C@H]1C[C@H]3[C@H](N(C)C)C(O)=C(C(N)=O)C(=O)[C@@]3(O)C(O)=C1C2=O — IC50 (ATP luminescence; 72 h): > 200 µg/mL
